Assay [1] deals with T1, Adenosine receptor A1 (Homo sapiens) (UniProt P30542).
T1 sequence (whole entry): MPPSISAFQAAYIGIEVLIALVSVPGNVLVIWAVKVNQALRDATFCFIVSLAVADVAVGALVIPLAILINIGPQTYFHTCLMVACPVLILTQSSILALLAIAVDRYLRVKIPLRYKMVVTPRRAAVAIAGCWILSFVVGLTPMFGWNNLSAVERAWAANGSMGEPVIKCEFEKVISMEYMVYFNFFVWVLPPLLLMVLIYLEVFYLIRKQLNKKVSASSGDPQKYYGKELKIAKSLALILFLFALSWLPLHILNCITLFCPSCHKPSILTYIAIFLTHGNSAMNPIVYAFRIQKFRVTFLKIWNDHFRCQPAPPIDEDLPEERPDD

For assay [2], the target named is T2, Adenosine receptor A3 (Homo sapiens) (UniProt P0DMS8).
T2 sequence (whole entry): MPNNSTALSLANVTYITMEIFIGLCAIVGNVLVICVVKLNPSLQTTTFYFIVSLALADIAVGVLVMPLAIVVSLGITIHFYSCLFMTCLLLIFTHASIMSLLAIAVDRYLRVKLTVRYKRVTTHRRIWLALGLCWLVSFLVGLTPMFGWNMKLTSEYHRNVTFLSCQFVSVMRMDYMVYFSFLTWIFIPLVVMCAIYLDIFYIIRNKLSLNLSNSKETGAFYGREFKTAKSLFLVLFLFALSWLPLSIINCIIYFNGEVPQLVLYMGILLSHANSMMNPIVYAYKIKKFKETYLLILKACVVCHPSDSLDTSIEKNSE
Kind of assay: Agonist activity at human Adenosine A3 receptor transfected in CHO-K1 cells assessed as inhibition of forskolin-stimulated cAMP production after 30 mins by multimode microplate reader analysis relative to total forskolin. The assay is classed as functional, cell-based. Set-up: concentration or dose not given beside the values. Summed up: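 CHO-K1 cells are transiently transfected with receptor (2 µg DNA, FuGene 6) and harvested at 48 h. Cells are resuspended in PBS with 0.1% BSA and 25 µM rolipram, at 2500 cells/well. They are co-incubated with 10 µM forskolin and ligand (10 pM to 1 µM) for 30 min at room temperature. cAMP is measured by LANCE kit. Data are expressed as % of the 10 µM forskolin response.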
(Cyclic AMP is a second messenger, typically raised through Gs and lowered through Gi signalling.)

For assay [3], the target named is T3, Adenosine receptor A2b (Homo sapiens) (UniProt P29275).
T3 sequence (whole entry): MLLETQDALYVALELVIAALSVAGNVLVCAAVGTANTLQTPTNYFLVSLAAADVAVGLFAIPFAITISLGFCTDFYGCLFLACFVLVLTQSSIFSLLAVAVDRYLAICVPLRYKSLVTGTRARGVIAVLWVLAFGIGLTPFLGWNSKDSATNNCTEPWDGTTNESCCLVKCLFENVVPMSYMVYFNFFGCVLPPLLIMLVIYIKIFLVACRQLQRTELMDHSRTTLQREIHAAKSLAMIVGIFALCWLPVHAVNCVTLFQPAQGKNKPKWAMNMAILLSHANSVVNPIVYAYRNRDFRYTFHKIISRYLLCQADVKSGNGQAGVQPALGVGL
In words: Agonist activity at human Adenosine A2B receptor expressed in yeast cells coexpressed with chimeric GPA1/Galphas after 16 hrs by beta-galactosidase reporter gene assay relative to NECA. The class given is cell-based. The method, boiled down: (§1)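 Yeast (Δfar1, FUS1-lacZ) express A2BR from the GAPDH promoter alongside Gpa1p/Gαs chimera. The OD600 is 0.02 and compound is added in 1% v/v DMSO for 16 h at 30°C. β-Galactosidase is read with ONPG at OD430, normalised as (OD430−OD620)/OD620. […] Three-parameter logistic fit gives EC50 and Emax. Data are from 5-8 independent experiments.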
A general note: Reporter assays use an easily measured gene product as a stand-in for the process of interest.

Assay [4] has as its target T3, Adenosine receptor A2b (Homo sapiens). Kind of assay: Binding affinity to human Adenosine A2B receptor expressed in yeast cells coexpressed with GPA1/Galphas. The assay is classed as cell-based. Summed up: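 pKA is derived by non-linear regression of the operational model of agonism applied to 16 h yeast FUS1-lacZ concentration-response data, with A2BR coupled to the GPA1/Gαs chimera.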

Assay [5] deals with T4, Adenosine receptor A2a (Homo sapiens, UniProt P29274).
In assay [6] the target is T3, Adenosine receptor A2b (Homo sapiens). Kind of assay: Agonist activity at human Adenosine A2B receptor expressed in yeast cells coexpressed with chimeric GPA1/Galphas at 100 µM after 16 hrs by beta-galactosidase reporter gene assay. The class given is cell-based. The method, boiled down:
as §1

For assay [7], the target named is T4, Adenosine receptor A2a. Kind of assay: Agonist activity at human Adenosine A2A receptor expressed in yeast cells coexpressed with chimeric GPA1/Galphas at 100 uM after 16 hrs by beta-galactosidase reporter gene assay. The assay is classed as cell-based. Summed up: (§2)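 Human receptor expressed from GAPDH promoter (p426-GPD) in Δfar1 FUS1-lacZ yeast with Gpa1p(1-467) carrying the 5 C-terminal Gα residues. Cells are grown overnight in SD-URA at 30°C, diluted 1:10 and grown 8 h. They are set to OD600 0.02 and given compound at 1% v/v DMSO for 16 h at 30°C. A2A strain is grown in SD-URA-HIS, with 5 mM 3-amino-triazole in treatment media. Read-out: ONPG, (OD430−OD620)/OD620.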

Assay [8] deals with T1, Adenosine receptor A1 (Homo sapiens). Kind of assay: Agonist activity at human Adenosine A1 receptor expressed in yeast cells coexpressed with chimeric GPA1/Galphai1 at 100 uM after 16 hrs by beta galactosidase reporter gene assay. The assay is classed as cell-based. The method, boiled down:
as §2

Assay [9] concerns the target T5, Adenosine receptor A3 (Homo sapiens, UniProt P0DMS8).
T5 sequence (P0DMS8 whole entry): T2 sequence (whole entry)
Kind of assay: (§3) Agonist activity at human Adenosine A3 receptor transfected in CHO-K1 cells assessed as inhibition of forskolin-stimulated cAMP production after 30 mins by multimode microplate reader analysis. The class given is functional, cell-based. The method, boiled down:
(§4)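 CHO-K1 cells are transiently transfected with receptor (2 µg DNA, FuGene 6) and harvested at 48 h. They are co-incubated with 10 µM forskolin and ligand (10 pM to 1 µM) for 30 min at room temperature. cAMP is measured by LANCE kit. Data are expressed as % of the 10 µM forskolin response.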

The target in assay [10] is T6, Adenosine receptor A1 (Homo sapiens, UniProt P30542).
T6 sequence (P30542 whole entry): T1 sequence (whole entry)
Kind of assay: Agonist activity at human Adenosine A1 receptor expressed in yeast cells coexpressed with chimeric GPA1/Galphai1 after 16 hrs by beta galactosidase reporter gene assay. The assay is classed as cell-based.

Assay [11] has as its target T4, Adenosine receptor A2a. In words: Agonist activity at human Adenosine A2A receptor expressed in yeast cells coexpressed with chimeric GPA1/Galphas after 16 hrs by beta-galactosidase reporter gene assay. The assay is classed as cell-based.
The target in assay [12] is T1, Adenosine receptor A1 (Homo sapiens). The source holds these as a separate data set.
Assay [13] has as its target T3, Adenosine receptor A2b (Homo sapiens). In words: Agonist activity at human Adenosine A2B receptor expressed in yeast cells coexpressed with chimeric GPA1/Galphas after 16 hrs by beta-galactosidase reporter gene assay. The assay is classed as cell-based. The method, boiled down: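 Yeast (Δfar1, FUS1-lacZ) express A2BR from the GAPDH promoter alongside Gpa1p/Gαs chimera. The OD600 is 0.02 and compound is added in 1% v/v DMSO for 16 h at 30°C. β-Galactosidase is read with ONPG at OD430, normalised as (OD430−OD620)/OD620. Three-parameter logistic fit gives EC50 and Emax. Data are from 5-8 independent experiments.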

For assay [14], the target named is T6, Adenosine receptor A1. Kind of assay: Agonist activity at human Adenosine A1 receptor transfected in CHO-K1 cells assessed as inhibition of forskolin-stimulated cAMP production after 30 mins by multimode microplate reader analysis. The class given is functional, cell-based.
For assay [15], the target named is T2, Adenosine receptor A3 (Homo sapiens). The description is as §3. The class given is functional, cell-based. Summed up: as §4
Assay [16] deals with T3, Adenosine receptor A2b (Homo sapiens).
The target in assay [17] is T4, Adenosine receptor A2a. This is another data set of the same source.

14 compounds from ChEMBL document CHEMBL3769381 (J Med Chem, 2016) can be followed below.

In general, Emax refers to the size of the effect at its maximum, as opposed to the concentration needed. A word on the IC50: it is the midpoint of a concentration-inhibition curve. What is called EC50 is the midpoint of the concentration-response curve.

Molecules are shown by their SMILES. Active and inactive are the calls of the source. The rule behind the calls is not given here.

T4 sequence (P29274 whole entry): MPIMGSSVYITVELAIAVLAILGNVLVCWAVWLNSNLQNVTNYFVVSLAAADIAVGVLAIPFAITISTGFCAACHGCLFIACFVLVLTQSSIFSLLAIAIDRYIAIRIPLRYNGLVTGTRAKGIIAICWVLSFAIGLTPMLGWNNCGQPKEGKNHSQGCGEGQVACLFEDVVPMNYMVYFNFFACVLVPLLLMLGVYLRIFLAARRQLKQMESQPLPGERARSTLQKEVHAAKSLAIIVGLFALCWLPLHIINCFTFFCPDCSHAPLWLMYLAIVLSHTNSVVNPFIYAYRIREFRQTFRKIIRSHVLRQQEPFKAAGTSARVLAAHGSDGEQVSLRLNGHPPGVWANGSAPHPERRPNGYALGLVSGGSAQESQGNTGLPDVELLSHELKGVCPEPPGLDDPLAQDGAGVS

Take `OC[C@H]1O[C@@H](n2cnc3c(N[C@@H]4CCC[C@H]4OCc4ccccc4)ncnc32)[C@H](O)[C@@H]1O`: the pKA in [1] was determined as 4.9. In addition, the outcome in assay [2] was inactive. For the same compound, in [3], the Emax result was “inactive”. Further, the pKA entry in assay [4] and in [5] was “inactive” in each case.

For the compound `CN1[C@@H]2CCC[C@H]1C[C@@H](Nc1ncnc3c1ncn3[C@@H]1O[C@H](CO)[C@@H](O)[C@H]1O)C2`, the pKA entry in [1], in [4] and in assay [5] was “inactive” in each case. Also, the outcome in assay [6] and in [7] was inactive.

Regarding `CCNC(=O)[C@H]1O[C@@H](n2cnc3c(N4[C@@H]5CCC[C@H]4C[C@H](N(C)C)C5)ncnc32)[C@H](O)[C@@H]1O`, the pKA entry in [1], in assay [4] and in assay [5] was “inactive” each time. The result in assay [6], in assay [8] and in [7] was inactive.

As for `CCNC(=O)[C@H]1O[C@@H](n2cnc3c(N)nc(NCCc4ccc(CCC(=O)O)cc4)nc32)[C@H](O)[C@@H]1O`, the figures for the pKA in [1] and in assay [4] were 2.1 and 3.4, respectively. This compound also came in with an Emax in [3] of 59.1%.

Take `Nc1ncnc2c1ncn2[C@@H]1O[C@H](CO)[C@@H](O)[C@H]1O`: in assay [3], the Emax was 70.4%. The pKA in [4] is 3.8.

On to `O[C@@H]1[C@H](O)[C@@H](CSc2ccccc2F)O[C@H]1n1cnc2c(NC34CC5CC(CC(C5)C3)C4)ncnc21`, for which the pKA result in assay [1] and in assay [4] was “inactive” in each case. Besides, the outcome in assay [6] and in assay [8] was inactive.

With `CN1[C@@H]2CCC[C@H]1C[C@@H](Nc1ncnc3c1ncn3[C@@H]1O[C@H](CSc3ccccc3F)[C@@H](O)[C@H]1O)C2`, the pKA entry in [1], in assay [4] and in [5] was “inactive” throughout. In addition, the outcome in assay [6], in assay [8] and in assay [7] was inactive.

For `OC[C@H]1O[C@@H](n2cnc3c(N[C@@H]4CCC[C@H]4O)ncnc32)[C@H](O)[C@@H]1O`, the IC50 is 27.5 nM in assay [9] and 4.37 nM in assay [14]. In [1], this compound came in with a pKA of 5.5. For the same compound, in assay [2], the Activity was -35.1%. Besides, in assay [3], the Emax entry was “inactive”. The response in [10] was half-maximal at 631 nM (EC50). For the same compound, the pKA entry in assay [4] and in assay [5] was “inactive” throughout. Moreover, the pEC50 entry in assay [11] and in assay [13] was “inactive” each time. The log(activity) in assay [12] was found to be 0.7.

`OC[C@H]1O[C@@H](n2cnc3c(NC45CC6CC(CC(C6)C4)C5)ncnc32)[C@H](O)[C@@H]1O`: the pIC50 entry in [15] is “inactive”. Also, the pKA in assay [1] is 3. For the same compound, the outcome in assay [2] was inactive. Further, the Emax entry in assay [3] is “inactive”. The EC50 in [10] is 15800 nM. The pKA entry in [4] and in assay [5] was “inactive” in each case. In addition, the pEC50 result in assay [11] and in assay [13] was “inactive” in each case. Moreover, the log(activity) in assay [12] stood at 1.8. The IC50 in assay [14] was 19.1 nM.

For `CCNC(=O)[C@H]1O[C@@H](n2cnc3c(N)ncnc32)[C@H](O)[C@@H]1O`, the pKA in assay [1] came out at 4.4; in [4], 4.2. For the same compound, the Activity in assay [2] was -44.1%.

Consider `CCNC(=O)[C@H]1O[C@@H](n2cnc3c(N[C@H]4C[C@H]5CCC[C@@H](C4)N5C)ncnc32)[C@H](O)[C@@H]1O`, for which the pKA result in assay [1], in assay [4] and in assay [5] was “inactive” in each case. In addition, the outcome in assay [6] and in assay [7] was inactive.

On to `OC[C@H]1O[C@@H](n2cnc3c(NC4CCCC4)nc(Cl)nc32)[C@H](O)[C@@H]1O`, for which the Activity in assay [2] is -46.6%. For the same compound, the figures for the log(activity) in assay [16], in assay [12] and in assay [17] were 3.5, 0.6 and -0.1, respectively. This compound also returned an Emax in assay [3] of 30.6%. The pKA was found to be 4.4 in assay [4] and 4.7 in assay [5].

Turning to `CCNC(=O)[C@H]1O[C@@H](n2cnc3c(NC45CC6CC(CC(O)(C6)C4)C5)ncnc32)[C@H](O)[C@@H]1O`, the results for the IC50 in assay [9] and in assay [14] were 79.4 nM and 37.2 nM, respectively. The compound also yielded a pKA in assay [1] of 3.5. In assay [2], the Activity is -32.7%. For the same compound, the Emax result in assay [3] is “inactive”. The midpoint of the response in [10], the EC50, lay at 100000 nM. In addition, the pKA result in assay [4] and in assay [5] was “inactive” throughout. Moreover, the pEC50 entry in assay [11] and in assay [13] was “inactive” each time. The compound further yielded a log(activity) in assay [12] of 1.

As for `CCNC(=O)[C@H]1O[C@@H](n2cnc3c(N4[C@@H]5CCC[C@H]4C[C@H](N)C5)ncnc32)[C@H](O)[C@@H]1O`, the pKA entry in [1], in assay [4] and in [5] was “inactive” each time. Moreover, the outcome in [6], in [8] and in assay [7] was inactive.
